Published values collected from several papers.
Target: Cyclin-G-associated kinase (GAK, Homo sapiens, UniProt O14976)
Residues used in one study (O14976 1-1311): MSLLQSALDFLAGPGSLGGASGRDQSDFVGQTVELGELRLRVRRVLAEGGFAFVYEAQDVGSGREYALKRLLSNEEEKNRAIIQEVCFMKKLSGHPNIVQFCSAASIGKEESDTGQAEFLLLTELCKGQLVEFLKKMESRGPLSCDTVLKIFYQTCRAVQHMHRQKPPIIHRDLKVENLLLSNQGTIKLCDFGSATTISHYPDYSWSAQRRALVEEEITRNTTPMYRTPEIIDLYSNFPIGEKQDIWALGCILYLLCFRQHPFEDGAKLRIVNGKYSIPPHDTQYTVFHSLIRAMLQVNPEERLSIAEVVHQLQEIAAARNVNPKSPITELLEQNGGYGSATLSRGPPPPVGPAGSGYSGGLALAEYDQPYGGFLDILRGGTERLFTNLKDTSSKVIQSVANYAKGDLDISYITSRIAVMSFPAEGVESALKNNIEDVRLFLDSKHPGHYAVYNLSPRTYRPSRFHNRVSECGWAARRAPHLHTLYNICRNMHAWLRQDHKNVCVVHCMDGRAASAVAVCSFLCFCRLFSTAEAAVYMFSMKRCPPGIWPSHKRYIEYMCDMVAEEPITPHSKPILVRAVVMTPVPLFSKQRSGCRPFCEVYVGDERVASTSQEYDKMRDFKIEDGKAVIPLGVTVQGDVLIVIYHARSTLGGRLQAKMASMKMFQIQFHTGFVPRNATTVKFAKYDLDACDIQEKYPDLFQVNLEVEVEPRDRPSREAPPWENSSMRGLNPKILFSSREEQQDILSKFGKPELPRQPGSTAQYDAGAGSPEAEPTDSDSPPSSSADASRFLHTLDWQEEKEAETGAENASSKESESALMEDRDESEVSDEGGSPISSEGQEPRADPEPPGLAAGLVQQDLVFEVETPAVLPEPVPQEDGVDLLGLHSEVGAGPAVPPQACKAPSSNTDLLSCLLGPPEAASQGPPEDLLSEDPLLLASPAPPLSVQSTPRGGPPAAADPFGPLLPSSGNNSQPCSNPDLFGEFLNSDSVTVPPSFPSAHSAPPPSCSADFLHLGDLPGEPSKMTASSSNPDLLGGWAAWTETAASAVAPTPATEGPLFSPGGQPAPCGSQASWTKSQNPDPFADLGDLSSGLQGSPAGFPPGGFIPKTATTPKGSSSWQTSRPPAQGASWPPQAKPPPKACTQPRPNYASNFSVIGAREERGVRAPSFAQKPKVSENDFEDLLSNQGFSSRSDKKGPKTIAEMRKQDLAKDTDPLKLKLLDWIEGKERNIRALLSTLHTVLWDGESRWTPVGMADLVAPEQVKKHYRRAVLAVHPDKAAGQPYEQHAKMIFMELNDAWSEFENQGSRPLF

read-out | method | tested at | remaining binding | Structure (SMILES)
cell-free assay | competition with immobilised ligand | 1 µM | 100% | N#CC1(c2ccccn2)CCN(Cc2cc(C(=O)N3CCCC3)c(=O)n3ccccc23)CC1
binding |  | 1 µM | 100% | CN(CCCC(F)(F)F)c1nccc(-c2cnn3ncccc23)n1
binding | competition with immobilised ligand | 1 µM | 57% | COc1cnc(Nc2cccc(S(N)(=O)=O)c2)nc1N1CCN(c2ccccc2)C(=O)C1
binding | competition with immobilised ligand | 10 µM | 42% | c1cncc(-c2cccc(Nc3nccc(NC4CCCCC4)n3)c2)c1
binding | competition with immobilised ligand | 1 µM | 85% | COc1cnc(Nc2cccc(S(N)(=O)=O)c2)nc1N1CCN(c2ccccc2)CC1
binding |  | 1 µM | 100% | CN(C)c1ncc(F)c(-c2cnn3ncccc23)n1
binding | competition with immobilised ligand | 1 µM | 8.2% | Cc1cnc(Nc2ccc(C(=O)N3CCC(N4CCCC4)CC3)cc2)nc1-c1cc2ccccc2s1
binding |  | 1 µM | 52% | Cc1cnn2ncc(-c3ccnc(N(C)C)n3)c2c1
cell-free assay | competition with immobilised ligand | 1 µM | 100% | C[C@@H](c1cccc(C#N)c1)n1cc(Cl)cc(C(N)=O)c1=N
binding | competition with immobilised ligand | 1 µM | 15% | O=C(NCCCN1CCOCC1)c1ccc(Nc2ncc(Cl)c(-c3ccc(Cl)s3)n2)cc1
cell-free assay | competition with immobilised ligand | 5 µM | 9.7% | FC(F)(F)Oc1cccc(-c2cnc3ccc(-c4ccncc4)nn23)c1
binding | competition with immobilised ligand | 1 µM | 21% | O=C(NCCCN1CCOCC1)c1ccc(Nc2nccc(-c3cc4ccccc4s3)n2)cc1
cell-free assay | competition with immobilised ligand | 0.1 µM | 83.3% | Cc1cc(C)c(-n2ccn3nc(-c4cccnc4)cc23)cc1NC(=O)c1cc(C#N)cc(S(F)(F)(F)(F)F)c1
binding |  | 1 µM | 72% | CN(C)c1nccc(-c2cnc3ncccn23)n1
cell-free assay | competition with immobilised ligand | 1 µM | 100% | CN1CCN(c2cnc3c(C4CCN(C(=O)c5ccc(OC(F)(F)F)cc5N)CC4)ncnc3c2)CC1
binding |  | 1 µM | 28% | C[C@H]1CCN(c2nccc(-c3cnn4ncccc34)n2)C1
cell-free assay | competition with immobilised ligand | 1 µM | 98% | C[C@H](c1ccc(F)cc1)N(Cc1cccc(C(=O)O)c1)C(=O)c1cnc2ccccc2c1
binding | competition with immobilised ligand | 1 µM | 100% | C=CC(=O)N1CCC(C(=O)NCC(=O)N2CCN(c3nc(-c4cnc(N)nc4C(F)F)nc(N4CCOCC4)n3)CC2)CC1
cell-free assay | competition with immobilised ligand | 1 µM | 86% | C[C@@H]1CN(c2cc(-c3nn(C)c4ccc(OC5(C)CC5)cc34)ncn2)C[C@H](C)O1
binding |  | 1 µM | 73% | COc1ccnn2ncc(-c3ccnc(N(C)C)n3)c12
binding | competition with immobilised ligand | 1 µM | 88% | O=C(NCC1CCOCC1)c1n[nH]cc1NC(=O)c1c(F)cccc1F
cell-free assay | competition with immobilised ligand | 1 µM | 100% | O=C(O)c1cc(-c2ccc(C3CCNCC3)cc2)c2ccc(-c3ccc(C(F)(F)F)cc3)cc2c1
